Source: ChEMBL document CHEMBL4513216, “Probing the Open Global Health Chemical Diversity Library for Multistage-Active Starting Points for Next-Generation Antimalarials” (ACS Infect Dis, 2020)

Assay: Toxicity liver stage against HepG2, at 10uM
Format: cell-based
Set-up: test concentration 10 uM, cell line HepG2-A16-CD81EGFP
Details: human, HepG2-A16-CD81EGFP cells; read-out: INHIBITION
Method in brief: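 Uninfected HepG2-A16-CD81EGFP cells, 3 × 10^3 per well, 1536-well, plated on prespotted compound at 10 μM final, parasite-free screening media added to match infected plates; puromycin 10 μM positive, DMSO 0.5% negative; run in parallel with 48 h PbLuc assay at 37 °C, 5% CO2; viability by CellTiter-Glo luminescence, normalized to controls.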

| SMILES | cytotoxicity at 10 µM [%] |
| --- | --- |
| Fc1ccc(CN2CCOC[C@H](Oc3cccnc3)C2)cc1 | 7.35 |
| COCC(=O)N1CCN(C(C)=O)C[C@@H]1C(=O)OC | 2.43 |
| CCCNC(=O)C1CCCN(c2ccc3nncn3n2)C1 (stereo not given) | 10.7 |
| O=C(O)CCn1ccc(=O)c2cc(F)ccc21 | 1.09 |
| CCCNC(=O)CSc1nnc2[nH]c(=O)c3c(n12)CCCC3 | -83.3 |
| CCOc1ccc(S(=O)(=O)NCCCc2ccc(N(C)C)cc2)cc1C | 0.279 |
| O=C(NCC(O)c1ccsc1)Nc1cccs1 (stereo not given) | -8.29 |
| O=C(Nc1cccc(OC(F)F)c1)C1CN(S(=O)(=O)C2CC2)C1 | 0.696 |
| O=S(=O)(NCCC(O)c1cccs1)c1c(F)cccc1F (stereo not given) | -0.00815 |
| O=C(Nc1nc2c(s1)CN(S(=O)(=O)C1CC1)CC2)C1CC1 | -0.849 |
| CN(C)C(=O)c1ccc2ccc(N3CCN(CC4CC4)CC3)n2c1 | 4.14 |
| COc1ccc(C(=O)N2CCO[C@H]3[C@@H](OCC4CC4)CC[C@@H]32)cc1F | 19.1 |
| CCN1C(=O)CC(c2cccnc2)C12CCN(c1ncc(F)cn1)CC2 (stereo not given) | -8.59 |
| CCOC1CC2(CCN(c3cnccn3)CC2)c2ccccc21 (stereo not given) | 5.54 |
| Cc1ccc(C(=O)N2C[C@@H]3CN(S(C)(=O)=O)CCO[C@@H]3C2)o1 | -2.42 |
| CN(C)C(=O)c1cc2c(nc1NCC1CC1)CCN(CC1CC1)CC2 | 7.54 |
| O=C(COc1coc(CN2CCCCC2)cc1=O)c1ccc(Cl)cc1 | 3.13 |
| Cc1nc2c(N3CCN(Cc4ccccc4)CC3)nc(N)nc2n1C | 5.61 |
| CCN(Cc1c(C)nn(CC)c1C)S(=O)(=O)c1cnn(C)c1C | 9.65 |
| COc1ccccc1CN1CCC(c2nccc(C)n2)C1 (stereo not given) | 3.44 |
| CC(=O)N1CCC(C)(c2cc(C(=O)NCC(C)(C)C)nc(C)n2)CC1 | 6.93 |
| COc1ccc(CN2CC[C@H](NC(C)=O)[C@@H](O)CC2)c(F)c1 | -11.1 |
| CC(=O)N1CCCC1c1cccc(Cc2ccccc2Cl)n1 (stereo not given) | 1.58 |
| CC(C)n1ccnc1CN1CCOC(C)(C(=O)N2CCOCC2)C1 (stereo not given) | -8.58 |
| Oc1nc(N2CCOCC2)nc2c1CCN(Cc1ccc(F)cc1)CC2 | -4.14 |
| O=C(N[C@@H]1CCC[C@@H](n2ccnc2)[C@@H]1O)c1ccc2c(c1)CCCC2 | -11.3 |
| CS(=O)(=O)N1Cc2ccccc2CC2(CCN(Cc3ccncc3)C2)C1 (stereo not given) | 4.59 |

| SMILES | cytotoxicity at 10 µM [%] |
| --- | --- |
| COc1ccccc1/C=C/CNCC1CCc2nncn2C1 (stereo not given) | 3.91 |
| O=C(NCC1CCS(=O)(=O)C1)N(Cc1ccco1)C1CC1 (stereo not given) | -136 |
| CC(C)c1nn(C)c(Cl)c1CNCCn1cccn1 | -9.11 |
| COCCN(Cc1ccccn1)C(=O)Nc1cccnc1N1CCCC1 | 4.03 |
| Cc1noc(C2CCN(Cn3cc(Cl)cn3)CC2)n1 | -11.1 |
| Cc1nc(CN2CCCc3cc(OC(F)(F)F)ccc32)oc1C | 0.889 |
| COc1ccc(OC)c(CCNC(=O)CCC2CCCO2)c1 (stereo not given) | 2.34 |
| Cc1ccc(C2CCCN2S(=O)(=O)N(C)Cc2cnccn2)o1 (stereo not given) | 0.78 |
| CCC(=O)N(CC)C(c1cccnc1)c1ccc2c(c1)CCO2 (stereo not given) | 2.94 |
| O=C(CN1CCCC1COc1ccccc1)NCc1ccccn1 (stereo not given) | -0.764 |
| COc1ccc(N(C(=O)c2ccc(C)nc2)C(C)C)cc1F | -3.17 |
| CCC(CC)n1ncc(C(=O)NS(=O)(=O)c2ccsc2)c1C | -3.01 |
| CC(C)c1ncc(Cl)c(C(=O)N2CCN3CCCCC3C2)n1 (stereo not given) | 4.77 |
| CCC(CC)CNCC1(S(C)(=O)=O)CCOCC1 | 0.354 |
| Cc1nccn1-c1ccc(CNC(=O)c2ccc(O)nc2)cn1 | 1.75 |
| Cn1cccc(NC(=O)N2CCC(COCc3ccccc3)C2)c1=O (stereo not given) | 3.67 |
| O=C(NCCc1nnc2n1CCC2)N1CCC2(CCCCC2)C1 | 14.7 |
| COc1c(CNC2CCCc3ccccc32)c(C)nn1C (stereo not given) | -0.808 |
| O=C(c1ccoc1)N1CC[C@@H]2O[C@@H](COCC3CCOCC3)CC[C@@H]21 | -76.2 |
| CC(C)NC(=O)N1CCC2(COCc3cnc(-c4cccnc4)nc32)C1 (stereo not given) | 1.77 |
| COc1cc(-c2cc(=O)[nH]cn2)cc(OC)c1OC | -12.5 |
| Cc1cc(N2CCC3(CCCN(CCO)C3=O)C2)nc(C)c1C#N (stereo not given) | 7.41 |
| Cc1nc(CC(=O)N2CCCC2c2nc(-c3ccccc3)no2)cs1 (stereo not given) | 7.01 |
| CCc1oc(C(=O)N(C)Cc2ccncc2)cc1CN(CC)CC | -1.81 |
| CSCCCN1CC[C@@]2(O)CCN(c3ncccn3)C[C@H]2C1 | -4.53 |
| Cc1nn(C)c(C)c1CN(C(=O)c1cc(Cl)c[nH]c1=O)C(C)C | -3.25 |
| NCc1cn(CC2CCCN(C(=O)NCCc3ccc(F)cc3)C2)nn1 (stereo not given) | 17.2 |

| SMILES | cytotoxicity at 10 µM [%] |
| --- | --- |
| c1ccc(COC2CCN(Cc3cc4n(n3)CCCNC4)CC2)nc1 | 2.59 |
| CCNc1ncc(C(=O)NCc2ccc(F)c(C(F)(F)F)c2)cn1 | -5.96 |
| CCc1ccccc1OC1CN(C(=O)c2ccsc2)C1 | 7.46 |
| c1csc(CN2CCCN(c3ncnc4[nH]ccc34)CC2)c1 | 5.51 |
| Cc1ccc(N2CCN(C(=O)CCc3n[nH]c(C)c3C)CC2=O)cc1 | 4.78 |
| O=C1NCC2(CCCN(C(=O)c3ccc4c(c3)CCCO4)CC2)O1 (stereo not given) | -19.7 |
| CCOCn1cc(NC(=O)C2CCN(S(C)(=O)=O)CC2)cn1 | -10.7 |
| CS(=O)(=O)N1CCC(O)(Cn2c(C3CC3)nc3ccccc3c2=O)CC1 | 3.06 |
| CC(C)(C)OC(=O)N1CCN(C(=O)CCn2cccn2)CC1 | -14.6 |
| CCc1nc(C2CCCN(C(=O)c3ccccc3O)C2)no1 (stereo not given) | -7.39 |
| O=C(NCC(=O)N1CCCC1)c1nn(-c2ccccc2F)cc1O | 6.53 |
| CN(C)c1ccc(C(=O)N2CCCC(n3cccn3)C2)cn1 (stereo not given) | -11.5 |
| c1cnnc(NCC2CN(CCN3CCCCC3)CCO2)c1 (stereo not given) | -11.9 |
| CCn1c(C)cc(C(=O)N2CCCC(n3nc(C)nc3C)C2)c1C (stereo not given) | -11.4 |
| Cc1cccc(-c2nc(CN3CCc4c(ncn4C)C3)no2)c1 | -9.42 |
| Cc1cnn(CCC(=O)N2CCCC(c3nc(C)no3)C2)c1 (stereo not given) | -1.59 |
| O=C([C@@H]1CCO[C@@H]2CCN(Cc3ccsc3)C[C@@H]21)N1CCCC1 | -81.4 |
| Cc1cccc(CN2C(=O)C[C@H]3[C@@H]2CCN3Cc2ccccn2)n1 | 6.97 |
| CCN1CCC2(CCN(Cc3ccc(OC)cc3)CC2)C1=O | -0.0368 |
| Cn1nccc1-c1nnn2c1COC(CNCc1nccs1)C2 (stereo not given) | -1.07 |
| O=C(NC1CC1)[C@H]1C[C@H]2OCC[C@H]2N(Cc2ccc3ccccc3n2)C1 | -62.6 |
| CN(C)[C@@H]1CCN(C(=O)c2ccsc2)[C@H]1Cc1cccnc1 | -66.7 |
| CN(C[C@@H]1CCC[C@@H]2CN(c3ncccn3)C[C@@H]21)C1CC1 | 5.18 |
| CC(=O)N1CC(=O)N(c2ccccc2)CC12CCN(Cc1ccoc1)C2 (stereo not given) | -1.51 |
| CC(C)NCC1(COc2ccccc2)C[C@@H](O)[C@@H](O)C1 (stereo not given in full) | 0.67 |
| CC(=O)N1C[C@H]2CC[C@@H](C1)N(S(=O)(=O)c1ccc(C#N)cc1Cl)C2 | 1.33 |
